{
  "source": "ChEMBL document CHEMBL3407438",
  "about": "“Discovery of potent, orally bioavailable, small-molecule inhibitors of WNT signaling from a cell-based pathway screen” (J Med Chem, 2015)",
  "key": {"[1]": {"assay": "Clearance in NMRI mouse at 0.2 mg/kg, iv", "format": "ADME, organism-based", "set-up": "dose 0.2 mg/kg, route intravenous", "conditions": "in vivo; call rule not given here", "summary_of_the_method": "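Female NMRI mice (n = 5) given a single iv bolus (0.2 mg/kg per compound) or oral gavage (0.5 mg/kg per compound) as a cassette, in DMSO/PEG 200/water. Serial retro-orbital blood was drawn under isoflurane from 3 animals per route at 0.1 (iv), 0.25 (po), 0.5, 1, 2, 4 and 6 h. Plasma was quantified by LC–MS/MS.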"}, "[2]": {"tested_on": "Plasma", "assay": "Drug uptake in plasma of human COLO205-F1756 clone 4 cells harboring APC mutant xenografted CrTac:NCr-Foxn1nu mouse at 70 mg/kg, po bid for 9 days measured after 2 to 6 hrs", "format": "ADME, organism-based, COLO 205", "set-up": "dose 70 mg/kg, route oral", "conditions": "in vivo", "summary_of_the_method": "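In COLO205-F1756 clone 4 xenograft-bearing nude mice dosed orally at 70 mg/kg bid, cardiac blood and tumours were taken 2 and 6 h after the final dose. Tumours were homogenized in 3 v/w PBS, methanol-extracted with internal standard, and total levels were measured by UPLC–MS/MS (MRM, positive ion).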"}},
  "data": [
    {"smiles": "Cn1cc(-c2ccc(-c3cncc(Cl)c3N3CCC4(CCNC4=O)CC3)cc2)cn1", "values": [
      {"measurement": "clearance", "setting": "[1]", "value": 31, "unit": "mL/min/kg"},
      {"measurement": "Drug uptake", "setting": "[2]", "value": "Active"}
    ]}
  ]
}
